ChEMBL document CHEMBL1149249 (J Med Chem, 2004)

Key:
[1] = Metabolic stability in rat liver microsomes at 2 uM after 15 mins; assay type: ADME, Microsome; conditions: read-out: Stability
Outline: (§1)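 Test compound at 2 μM final was incubated at 37 °C with shaking in Sprague–Dawley rat liver microsomes in 66 mM potassium phosphate pH 7.4. An NADP+/glucose-6-phosphate/MgCl2/G6P dehydrogenase regenerating system was present. Aliquots taken at 0, 15, 30 and 60 min were quenched in acetonitrile containing DPCPX internal standard. Percent parent remaining was measured by LC/MS.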

Adenosine receptor A2a = Adenosine receptor A2a (Rattus norvegicus, UniProt P30543); experiment: Displacement of [3H]ZM241385 from adenosine A2A receptor in rat brain membrane; assay type: cell membranes
Adenosine receptor A1 = molecular target: T1, Adenosine receptor A1 (Rattus norvegicus, UniProt P25099); experiment: Displacement of [3h]DPCPX from adenosine A receptor in rat cerebral cortex membrane
T1 sequence (P25099 whole entry): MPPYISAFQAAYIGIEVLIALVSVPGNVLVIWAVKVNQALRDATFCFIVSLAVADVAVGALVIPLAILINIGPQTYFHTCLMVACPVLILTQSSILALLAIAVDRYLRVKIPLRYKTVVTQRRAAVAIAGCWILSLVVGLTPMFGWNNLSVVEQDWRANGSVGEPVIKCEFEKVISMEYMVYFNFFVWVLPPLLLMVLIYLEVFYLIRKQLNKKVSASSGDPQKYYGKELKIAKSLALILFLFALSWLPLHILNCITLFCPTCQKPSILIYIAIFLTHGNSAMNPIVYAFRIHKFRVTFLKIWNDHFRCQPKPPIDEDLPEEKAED

[2] = Metabolic stability in rat liver microsome at 2 uM after 60 mins; assay type: ADME; conditions: liver microsomes, read-out: Stability; outline: as §1
[3] = Metabolic stability in rat liver microsome at 2 uM after 30 mins; assay type: ADME; conditions: liver microsomes, read-out: Stability; outline: as §1
Mus musculus [4] = experiment: Reduction of haloperidol-induced catalepsy in CD1 mouse within 30 mins at 3 mg/kg, po; assay type: functional; parameters: scale not given: the % may be the effect or the level left
Outline: (§2)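 Male CD-1 mice (25–30 g) received haloperidol 3 mg/kg sc. Bar test used a 4.5 cm high, 1 cm bar with a 120 s cutoff, measured every 30 min. Once baseline catalepsy was stable (about 3 h), compound or vehicle was given by oral gavage. Catalepsy was then scored every 30 min for 2 h. Analysis was one-way ANOVA with Dunnett's post hoc test.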

Mus musculus [5] = experiment: Reduction of haloperidol-induced catalepsy in orally dosed CD1 mouse; assay type: functional; conditions: CD1, po; outline: as §2
Rattus norvegicus = experiment: Reduction of haloperidol-induced catalepsy in orally dosed Sprague-Dawley rat; assay type: functional; conditions: po
Outline: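 Male Sprague–Dawley rats (225–275 g) were given haloperidol 1 mg/kg, with bar tests every 30 min (1 cm bar, 10 cm high, 120 s maximum). After a stable cataleptic baseline at about 3 h, compound or vehicle was dosed by oral gavage. The bar test was repeated every 30 min for 2 h. Data were analyzed by one-way ANOVA with Dunnett's test.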

Sequence of Adenosine receptor A2a (P30543 whole entry): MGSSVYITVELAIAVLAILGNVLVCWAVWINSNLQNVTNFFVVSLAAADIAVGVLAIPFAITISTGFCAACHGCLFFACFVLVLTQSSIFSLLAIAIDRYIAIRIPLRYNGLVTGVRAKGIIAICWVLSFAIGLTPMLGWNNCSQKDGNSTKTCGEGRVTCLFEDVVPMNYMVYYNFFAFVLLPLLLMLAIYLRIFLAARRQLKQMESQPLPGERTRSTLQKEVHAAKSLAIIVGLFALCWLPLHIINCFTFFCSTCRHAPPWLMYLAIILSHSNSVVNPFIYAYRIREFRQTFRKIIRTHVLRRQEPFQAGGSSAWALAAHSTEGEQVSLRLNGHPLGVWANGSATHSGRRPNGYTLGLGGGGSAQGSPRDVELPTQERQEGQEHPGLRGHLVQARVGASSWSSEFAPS

| SMILES | remaining at 0.25 h, 2 µM [1] [%] | Ki (Adenosine receptor A2a) | Ki (Adenosine receptor A1) | remaining at 1 h, 2 µM [2] [%] | remaining at 0.5 h, 2 µM [3] [%] | Activity (Mus musculus [4]) [%] | ED50 (Mus musculus [5]) [mg/kg] | ED50 (Rattus norvegicus) [mg/kg] |
| --- | --- | --- | --- | --- | --- | --- | --- | --- |
| Nc1nc(NC[C@@H]2CC[C@@H]3CN(c4ncccn4)CCN3C2)nc2nc(-c3ccco3)nn12 (racemic) | 89 | 0.3 nM (antagonist) | 1600 nM | 43 | 65 |  |  |  |
| Nc1nc(N2CCN3C[C@@H](COc4ccc5ncccc5c4)CC[C@H]3C2)nc2nc(-c3ccco3)nn12 | 42 | 0.6 nM (antagonist) | 3500 nM | 16 | 25 |  |  |  |
| Nc1nc(N2CCN3CCC[C@H]3C2)nc2nc(-c3ccco3)nn12 | 69 | 46 nM (antagonist) | > 500 nM | 36 | 54 |  |  |  |
| Nc1nc(N2CCN3C[C@@H](CO)CC[C@H]3C2)nc2nc(-c3ccco3)nn12 (racemic) | 100 | 45 nM (antagonist) | 660 nM (antagonist) | 100 | 100 | >50 |  |  |
| Nc1nc(N2CCN3C[C@@H](COc4cccc(F)c4)CC[C@H]3C2)nc2nc(-c3ccco3)nn12 (racemic) | 57 | 0.2 nM (antagonist) | 3300 nM | 12 | 36 |  |  |  |
| Nc1nc(N2CCN3C[C@@H](CO)CC[C@H]3C2)cc2nc(-c3ccco3)nn12 (racemic) | 100 | 96 nM (antagonist) | > 500 nM | 85 | 100 | >50 |  |  |
| Nc1nc(N2CCN3CCC[C@@H]3C2)nc2nc(-c3ccco3)nn12 | 67 | 30 nM (antagonist) | 1200 nM | 61 | 75 |  |  |  |
| Cn1nc(C(F)(F)F)c(CN2CCN(c3nc(N)n4nc(-c5ccco5)nc4n3)CC2)c1Cl | 14 |  |  |  |  |  | 3 | 3 |
| Nc1nc(NC[C@H]2CCCN2Cc2c(F)cccc2F)nc2nc(-c3ccco3)nn12 |  | 3.6 nM (antagonist) | 427 nM (antagonist) |  |  |  | 10 | 10 |
| Nc1cc(N2CCN3C[C@@H](CO)CC[C@H]3C2)nc2nc(-c3ccco3)nn12 (racemic) | 97 | 230 nM (antagonist) | > 500 nM | 51 | 81 |  |  |  |
| Nc1nc(N2CCN3CCC[C@@H]3C2)cc2nc(-c3ccco3)nn12 |  | 63 nM (antagonist) | 1100 nM |  |  |  |  |  |
| Nc1nc(N2CCN3C[C@@H](COc4cccnc4)CC[C@H]3C2)nc2nc(-c3ccco3)nn12 (racemic) |  | 0.3 nM (antagonist) | 1400 nM |  |  |  |  |  |
| Nc1nc(N2CCN3C[C@@H](COc4ccc(F)cc4F)CC[C@H]3C2)nc2nc(-c3ccco3)nn12 (racemic) |  | 70 nM (antagonist) | > 500 nM |  |  |  |  |  |
| Nc1nc(NC[C@@H]2CC[C@@H]3CN(Cc4ccc(F)cc4F)CCN3C2)nc2nc(-c3ccco3)nn12 (racemic) |  | 130 nM (antagonist) | > 500 nM |  |  |  |  |  |
| NC[C@H]1CC[C@H]2CN(c3cc(N)n4nc(-c5ccco5)nc4n3)CCN2C1 |  | 110 nM (antagonist) | > 500 nM |  |  |  |  |  |
| Nc1nc(N2CCN3C[C@H](COc4cccc(F)c4)CC[C@H]3C2)nc2nc(-c3ccco3)nn12 (mixture of isomers) |  | 53 nM (antagonist) | 960 nM (antagonist) |  |  |  |  |  |
| Nc1nc(N2CCN3CCC[C@H]3C2)cc2nc(-c3ccco3)nn12 |  | 110 nM (antagonist) | > 500 nM |  |  |  |  |  |
| Nc1nc(NC[C@H]2CC[C@@H]3CN(c4ncccn4)CCN3C2)nc2nc(-c3ccco3)nn12 (racemic) |  | 230 nM (antagonist) | > 1000 nM |  |  |  |  |  |
| Nc1nc(N2C[C@@H]3CCCN3C[C@@H]2Cc2ccccc2)nc2nc(-c3ccco3)nn12 |  | 490 nM (antagonist) | > 1000 nM |  |  |  |  |  |
| Nc1cc(N2CCN3C[C@H](CO)CC[C@H]3C2)nc2nc(-c3ccco3)nn12 (racemic) |  | 860 nM (antagonist) | > 1000 nM |  |  |  |  |  |
